# Assay results: PubChem BioAssay
# Activity calls are given as the source filed them.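 How the source made its calls, unless noted: active means viability at or below 30% in both replicate assays; inconclusive means viability at or below 30% in just one of the two assays; inactive means the rest.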
# Legend:
# [1] = SK-BR-3 cell growth inhibitors, pilot screen, 24 h, human (AID 572;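 active means viability at or below 10% of carrier control in both of two separate runs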;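 further: compound exposure lasted between 18 and 24 h rather than exactly 24 h; 100% = carrier-treated control wells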); details: SK-BR-3 viability, CellTiter-Glo luminescence, at 10 µM, stronger effect = lower value
# [2] = HUVEC growth inhibition – cell-based, human, primary screen (AID 575); details: HUVEC proliferation, CellTiter-Glo luminescence, 72 h; at 10 µM; stronger effect = lower value;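 further: 100% = median of untreated cell wells with 0.1% DMSO on each plate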
# Method in brief: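 material = primary HUVEC, no more than 12 passages | input = 1250 cells per well | controls = vehicle and MePR control wells | measured by = CTG luminescence | times = 72 h compound incubation | format = collagen-coated 384-well format | read-out = % viability vs DMSO wells | doses = single 10 µM dose, 0.1% DMSO, from 5x medium stock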
# [3] = growth inhibitors of H69AR lung tumor, primary screen, human, duplicate replicates (AID 580;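 active means viability at or under a set limit in both replicates, limit being median viability minus 3 SD, cut at about 48% in these data, passing the limit was not always enough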;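 further: 100% = mean luminescence of untreated wells and 0% = no signal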); details: H69AR lung tumor cells viability, ATP luminescence, 72 h; at 10 µM; stronger effect = lower value
# [4] = reversal of MRP1-mediated doxorubicin resistance, pilot screen, H69AR cells, doxorubicin co-treatment (AID 601;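 active means viability loss from added drug above about 55%, and viability with drug at most 40%, in both replicates, limit read from the data, passing the limit was not always enough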); details: CellTiter-Glo, 72 h, at 10 µM; for differential viability (reversal): stronger effect = higher value
# [5] = 384-well plate pilot, post-Golgi transport modulator project, inhibition of yeast transport mutant growth (AID 636; in the data active means inhibition above about 31%); details: absorbance 615 nm, about 18 h, stronger effect = higher value
# [6] = growth suppression of yeast trafficking mutant, preliminary HTS, modulators of trafficking downstream of Golgi apparatus project, 1536-format plate, OD 615 nm (AID 637; in the data active means inhibition above about 30%); details: yeast transport mutant growth, absorbance 615 nm, 18 h; stronger effect = higher value
# [7] = H69AR cells + 2 uM doxorubicin, measured here: viability with 2 uM doxorubicin, stronger effect = lower value
# [8] = H69AR cells, compound alone cytotoxicity
Structure (SMILES),viability [1],viability [2],viability [3],differential viability (reversal) ([4]; H69AR cells + 2 uM doxorubicin),"viability [4, 7] [%]","viability [4, 8] [%]",inhibition [5],inhibition [6]
Cc1cc(=O)n2nc(N3CCCC(C(=O)N4CCc5ccccc54)C3)sc2n1 (stereo not drawn),82% (inactive),87.1% (inactive),85.8% (inactive),-2.83% (inactive),88.7,85.8,-6.76% (inactive),1.64% (inactive)
CCOC(=O)c1sc(NC(=O)CSc2nnc(-c3ccc(OC)cc3)n2CCOC)nc1C,99% (inactive),97.2% (inactive),101% (inactive),21.8% (inactive),79.6,101,-4.94% (inactive),1.31% (inactive)
N#CCc1ccc(NC(=O)Nc2cccc(Cl)c2)cc1,88% (inactive),76.9% (inactive),92.5% (inactive),-12.1% (inactive),105,92.5,-6.44% (inactive),2.73% (inactive)
Cc1cc(C(=O)Nc2nnc(C(F)(F)F)s2)no1,98% (inactive),107% (inactive),105% (inactive),5.13% (inactive),99.8,105,-7.4% (inactive),0.32% (inactive)
CN1C(=O)c2c(sc3c2CCCC3)NC1c1ccccc1O (stereo not drawn),72% (inactive),68.7% (inactive),93.2% (inactive),-2.01% (inactive),95.2,93.2,-3.97% (inactive),-0.81% (inactive)
Cc1ccc(-c2nc3cc(NC(=O)C(C)C)ccc3o2)cc1C,80% (inactive),51.8% (inactive),72.9% (inactive),2.97% (inactive),69.9,72.9,-4.66% (inactive),-8.55% (inactive)
O=C(CCn1cccc1)N1CCc2ccccc21,104% (inactive),83% (inactive),101% (inactive),13.3% (inactive),87.6,101,-2.08% (inactive),2.13% (inactive)
COC(=O)c1ccc2c(=O)n(NC(C)=O)c(=S)[nH]c2c1,93% (inactive),109% (inactive),93.7% (inactive),10.7% (inactive),83,93.7,-6.67% (inactive),3.09% (inactive)
O=C(CCCSc1nc2ccccc2s1)NC1=NCCS1,86% (inactive),102% (inactive),93.7% (inactive),-4.02% (inactive),97.8,93.7,-7.53% (inactive),1.82% (inactive)
CCn1cc(C(=O)NC2CCc3ccccc32)c(=O)c2ccc(C)nc21 (stereo not drawn),77% (inactive),84.3% (inactive),81.6% (inactive),-10.2% (inactive),91.7,81.6,-0.13% (inactive),5.41% (inactive)
O=C(CSc1nnc(COc2ccc(Cl)cc2)o1)OC1CCCCC1,106% (inactive),95.5% (inactive),102% (inactive),6.06% (inactive),95.9,102,4.66% (inactive),-3.87% (inactive)
COC(=O)CSc1ncccc1-c1nc2ccccc2[nH]1,110% (inactive),96.9% (inactive),90.8% (inactive),-0.73% (inactive),91.5,90.8,-2.33% (inactive),-5.48% (inactive)
c1cc2c(cc1C1CCCN1)OCCCO2 (stereo not drawn),103% (inactive),113% (inactive),91.6% (inactive),-7.94% (inactive),99.5,91.6,-5.21% (inactive),2% (inactive)
CCOC(=O)c1[nH]c2cc(OC)c(OC)cc2c1NC(=O)C(C)N1CCN(Cc2ccccc2)CC1 (stereo not drawn),73% (inactive),51.3% (inactive),59.2% (inactive),-6.81% (inactive),66.1,59.2,-4.59% (inactive),-5.09% (inactive)
O=C(O)CSc1ncn[nH]1,87% (inactive),102% (inactive),109% (inactive),0.37% (inactive),108,109,-6.58% (inactive),6.73% (inactive)
Cc1nc2ccc(S(=O)(=O)NCC(=O)N3CCCCC3)cc2s1,116% (inactive),100% (inactive),87.4% (inactive),2.37% (inactive),85,87.4,-2.99% (inactive),0.16% (inactive)
c1cnc(NCCNc2ncccn2)nc1,98% (inactive),112% (inactive),99.8% (inactive),10.7% (inactive),89,99.8,-8.4% (inactive),-3.82% (inactive)
COc1cccc(NS(=O)(=O)c2ccc3[nH]cc(C(=O)NC4CC4)c(=O)c3c2)c1,101% (inactive),70.3% (inactive),70.1% (inactive),-15.6% (inactive),85.7,70.1,-1.04% (inactive),2.13% (inactive)

Structure (SMILES),viability [1],viability [2],viability [3],differential viability (reversal) ([4]; H69AR cells + 2 uM doxorubicin),"viability [4, 7] [%]","viability [4, 8] [%]",inhibition [5],inhibition [6]
Cc1cccc(C)c1-n1nnnc1SCSc1nnnn1-c1c(C)cccc1C,92% (inactive),66.8% (inactive),72.1% (inactive),-1.23% (inactive),73.3,72.1,-7.81% (inactive),-0.73% (inactive)
COc1cccc(NC(=O)COC(=O)c2cccnc2)c1,91% (inactive),83.9% (inactive),91.1% (inactive),5.84% (inactive),85.3,91.1,-4.93% (inactive),4.35% (inactive)
O=C1c2ccccc2-c2ccc(C(=O)N3CCOCC3)cc21,87% (inactive),105% (inactive),89.7% (inactive),-2.82% (inactive),92.5,89.7,-2.7% (inactive),29.4% (inactive)
CC1(C)NC(=O)N(CC(O)CN2CCCC2)C1=O (stereo not drawn),96% (inactive),103% (inactive),97.2% (inactive),2.99% (inactive),94.2,97.2,0.13% (inactive),-2.79% (inactive)
COc1ccc(NC(=O)CSc2c(C)nn(-c3nnc(C)c(=O)[nH]3)c2C)cc1,101% (inactive),98.2% (inactive),113% (inactive),17% (inactive),95.5,113,-0.41% (inactive),-6.45% (inactive)
CCC(=O)Oc1ccc(C/C(=N\O)c2ccc(O)cc2O)o1,85% (inactive),90.6% (inactive),52.5% (inactive),-33% (inactive),85.5,52.5,3.01% (inactive),13.8% (inactive)
O=S1(=O)CCN2C(=N1)SC1=C2CCN(Cc2ccccc2)C1,106% (inactive),96.7% (inactive),89% (inactive),-1.18% (inactive),90.2,89,-9.04% (inactive),3.09% (inactive)
CCN1C(=O)/C(=C/N(C)c2ccccc2)OC1=S,97% (inactive),91.5% (inactive),93.7% (inactive),-0.96% (inactive),94.7,93.7,-2.6% (inactive),8.18% (inactive)
Nc1cccc(C(=O)O)c1,129% (inactive),98.2% (inactive),94.8% (inactive),7.12% (inactive),87.7,94.8,1.82% (inactive),0.33% (inactive)
Cc1ccc(S(=O)(=O)N2CCN(C(=O)N3CCOCC3)C2c2ccc(N(C)C)cc2)cc1 (stereo not drawn),106% (inactive),96.3% (inactive),110% (inactive),5.79% (inactive),105,110,-6.03% (inactive),9.64% (inactive)
O=C(O)CC1Sc2nc3ccccc3n2C1=O (stereo not drawn),105% (inactive),111% (inactive),102% (inactive),6.67% (inactive),95.4,102,-6.08% (inactive),-5.27% (inactive)
Clc1ccc(-n2nnnc2Sc2ncnc3sccc23)cc1,123% (inactive),5.51% (active),1.29% (active),-0.27% (inactive),1.56,1.29,20.6% (inactive),65.5% (active)
COc1ccc2c3c(c(=O)oc2c1OCC(N)=O)CCCC3,117% (inactive),117% (inactive),97.6% (inactive),16.2% (inactive),81.3,97.6,-5.48% (inactive),-2.55% (inactive)
COCCn1nnnc1C(c1ccccc1OC)N1CCc2ccccc2C1 (stereo not drawn),119% (inactive),103% (inactive),82.1% (inactive),-6.74% (inactive),88.8,82.1,-8.24% (inactive),-6.36% (inactive)
COc1ccc(C2/C(=C(/O)c3ccc(OC(C)C)cc3)C(=O)C(=O)N2CCCN2CCOCC2)cc1 (stereo not drawn),112% (inactive),97.7% (inactive),92.4% (inactive),-12.4% (inactive),105,92.4,-5.21% (inactive),-1.09% (inactive)
c1ccc(-c2oc3ncnc(NCCN4CCOCC4)c3c2-c2ccccc2)cc1,90% (inactive),58.8% (inactive),73.3% (inactive),40.4% (inactive),32.9,73.3,-0.52% (inactive),-4.1% (inactive)
COc1cccc(NC(=O)N2CCC(N3CCCCC3)CC2)c1,92% (inactive),88.2% (inactive),94.5% (inactive),-2.56% (inactive),97.1,94.5,-4.29% (inactive),-0.49% (inactive)
Cc1[nH]c2ccc(F)cc2c(=O)c1SC(F)(F)C(F)C(F)(F)F (stereo not drawn),72% (inactive),92.5% (inactive),83.3% (inactive),-14.3% (inactive),97.6,83.3,-5.95% (inactive),-5.27% (inactive)
